Test results published in ChEMBL document CHEMBL1938387 (J Med Chem, 2011).
Active and inactive are the calls of the source. The rule behind the calls is not given here.

Legend:
[1] = test system: HT-29; assay: Growth inhibition of human HT-29 cells after 72 hrs by methylene blue assay; format: functional, cell-based; conditions: HT-29, 72 h
In short: (§1)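 HT29, KB and MKN45 cells grown in DMEM, MEM or RPMI 1640 with 10% FBS at 37 °C in 5% CO2. Seeded at 8000−20000 cells/mL/well and allowed to adhere overnight. Exposed to various drug concentrations for 72 h, then methylene blue stain extracted with 1% N-lauroylsarcosine and A595 read. IC50 taken relative to untreated cells; means and standard errors, ≥3 independent experiments in duplicate.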

[2] = organism: Bos taurus; assay: (§2) Inhibition of bovine brain tubulin polymerization measured every 30 sec for 30 mins by turbidimetric assay
[3] = as §2; parameters: species or system Bos taurus
[4] = Growth inhibition of human KB-S15 cells after 72 hrs by methylene blue assay; format: functional, cell-based; conditions: KB-S15, 72 h
In short: (§3)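 Resistant KB sublines were maintained in extra drug: KB-Vin10 in 10 nM vincristine, KB-S15 in 50 nM paclitaxel, KB-7D in 7 μM VP16. Cells were kept drug-free for 3 days before harvest. Seeded at 8000−20000 cells/mL/well and exposed 72 h. Read by methylene blue, A595 after N-lauroylsarcosine extraction. Means and standard errors of ≥3 experiments in duplicate.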

[5] = organism: Bos taurus; assay: Inhibition of bovine brain tubulin polymerization at 5 uM measured every 30 sec for 30 mins by turbidimetric assay
[6] = organism: Bos taurus; assay: Displacement of [3H]cholchicine from bovine brain tubulin after 2 hrs by scintillation counting
In short: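 Scintillation proximity assay: 0.08 μM [3H]colchicine plus test compound and 0.5 μg biotin-labeled tubulin in 80 mM PIPES pH 6.8, 1 mM EGTA, 10% glycerol, 1 mM MgCl2, 1 mM GTP, 2 h at 37 °C. Streptavidin SPA beads (80 μg) then added and counts read directly by scintillation counter.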

[7] = organism: Bos taurus; assay: Displacement of [3H]cholchicine from bovine brain tubulin at 5 uM after 2 hrs by scintillation counting
[8] = organism: Bos taurus; assay: Displacement of [3H]cholchicine from bovine brain tubulin at 1 uM after 2 hrs by scintillation counting
[9] = Growth inhibition of human KB-7d cells after 72 hrs by methylene blue assay; format: functional, cell-based; conditions: KB7D; in short: as §3
[10] = test system: KB; assay: Growth inhibition of human KB cells after 72 hrs by methylene blue assay; format: functional, cell-based; in short: as §1
[11] = test system: MKN-45; assay: Growth inhibition of human MKN45 cells after 72 hrs by methylene blue assay; format: functional, cell-based; conditions: MKN-45, 72 h; in short: as §1
[12] = Growth inhibition of human KB-VIN10 cells after 72 hrs by methylene blue assay; format: functional, cell-based; conditions: KB-VIN10, 72 h; in short: as §3
[13] = test system: HUVEC; assay: Cytotoxicity against HUVEC assessed as reduction in cell viability at 15 to 120 uM; format: cell-based; conditions: human
[14] = test system: HUVEC; assay: Antiangiogenic activity in HUVEC assessed as inhibition of capillary tube formation after 4 hrs by Matrigel matrix assay; format: functional, cell-based; conditions: Homo sapiens
In short: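 HUVECs seeded at 2 × 10^4 cells/well on Matrigel in M199 with 20% FBS and 20 ng/mL VEGF. Capillaries formed over 4 h before test compound or DMSO vehicle was added. Imaged at addition and 4 h later. Capillary tube networks counted manually under a microscope at 100×, expressed relative to vehicle control. Mean ± SD of three separate experiments.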

IC50 [1] [nM] | IC50 [10] [nM] | IC50 [11] [nM] | SMILES | IC50 [4] [nM] | IC50 [9] [nM] | IC50 [12] [nM] | further results
16 | 18 | 4 | COc1cc(S(=O)(=O)c2ccc3c(N)c(OC)ccc3n2)cc(OC)c1OC | 2.5 | 2.4 | 2.8 | inhibition [2]: Dose-dependent effect; IC50 [3]: 2000 nM; inhibition [5]: Active; inhibition [6]: Dose-dependent effect; inhibition [7]: 85%; inhibition [8]: 65%
195 | 108 | 167 | COc1cc(C(=O)c2ccc3c(Br)c(OC)ccc3n2)cc(OC)c1OC | – | – | – | –
> 5000 | > 5000 | > 5000 | COc1cc(Nc2ccc3c(N)c(OC)ccc3n2)cc(OC)c1OC | – | – | – | –
– | – | – | CC[C@]1(O)C[C@H]2CN(CCc3c([nH]c4ccccc34)[C@@](C(=O)OC)(c3cc4c(cc3OC)N(C=O)[C@H]3[C@@](O)(C(=O)OC)[C@H](OC(C)=O)[C@]5(CC)C=CCN6CC[C@]43[C@@H]65)C2)C1 [VINCRISTINE] | 17.6 | 1.2 | 90.1 | –
– | – | – | CC(=O)O[C@H]1C(=O)[C@@]2(C)[C@H]([C@H](OC(=O)c3ccccc3)[C@]3(O)C[C@H](OC(=O)[C@H](O)[C@@H](NC(=O)c4ccccc4)c4ccccc4)C(C)=C1C3(C)C)[C@]1(OC(C)=O)CO[C@@H]1C[C@@H]2O [PACLITAXEL] | 273 | 7.9 | 16500 | –
> 5000 | > 5000 | > 5000 | COc1cc(-c2ccc3c(N)c(OC)ccc3n2)cc(OC)c1OC | – | – | – | –
40 | 59 | 28 | COc1cc(Sc2ccc3c(N)c(OC)ccc3n2)cc(OC)c1OC | – | – | – | –
– | – | – | COc1cc([C@@H]2c3cc4c(cc3[C@@H](O[C@@H]3O[C@@H]5CO[C@@H](C)O[C@H]5[C@H](O)[C@H]3O)[C@H]3COC(=O)[C@H]23)OCO4)cc(OC)c1O [ETOPOSIDE] | 3500 | 54000 | 23000 | –
139 | 31 | 61 | COc1cc(Oc2ccc3c(N)c(OC)ccc3n2)cc(OC)c1OC | 42.9 | 76.2 | 78.8 | IC50 [3]: 5800 nM; inhibition [7]: 60%; inhibition [8]: 44%
51 | 45 | 60 | COc1cc(C(=O)c2ccc3c(Cl)c(OC)ccc3n2)cc(OC)c1OC | – | – | – | –
3.1 | 2.8 | 4.5 | COc1cc(C(=O)c2ccc3c(O)c(OC)ccc3n2)cc(OC)c1OC | 5.2 | 9.2 | 5.8 | inhibition [2]: Dose-dependent effect; IC50 [3]: 1500 nM; inhibition [5]: Active; inhibition [7]: 97%; Activity [13]: Non-toxic; Activity [14]: Dose-dependent effect; inhibition [8]: 91%
1090 | 451 | 819 | COc1cc(C(=O)c2ccc3c(I)c(OC)ccc3n2)cc(OC)c1OC | – | – | – | –

SMILES | IC50 [1] [nM] | IC50 [10] [nM] | IC50 [11] [nM] | IC50 [4] [nM] | IC50 [9] [nM] | IC50 [12] [nM] | further results
COc1cc2c(c(OC)c1OC)-c1ccc(OC)c(=O)cc1[C@@H](NC(C)=O)CC2 [COLCHICINE] | 16.2 | – | 19.2 | – | – | – | –
